Reference: ChEMBL document CHEMBL1149773, “Synthesis, determination of the lipophilicity, anticancer and antimicrobial properties of some fused 1,2,4-triazole derivatives” (Eur J Med Chem, 2008)
≈ marks a conversion by molar mass, not a printed value.

Assays:
[1] = system: Streptococcus agalactiae; test: Antimicrobial activity against Streptococcus agalactiae at 200 ug/mL by disc-diffusion method; type: functional; details: read-out: IZ
How it was run: (§1)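 Kirby–Bauer disc diffusion: 5 mm paper discs soaked in compound solution in DMSO (100 or 200 µg/mL; reference drugs 200 µg/mL) and laid on inoculated Mueller-Hinton agar (bacteria) or Sabouraud agar (C. albicans, Aspergillus). DMSO discs were the control. Plates ran 24 h at 35 °C. Inhibition zone diameter was scored 0–10 mm R, 11–16 mm I, 17–25 mm S; triplicate.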

[2] = system: Klebsiella aerogenes; test: Antimicrobial activity against Enterobacter aerogenes at 200 ug/mL by disc-diffusion method; type: functional; details: read-out: IZ; how it was run: as §1
[3] = system: Aspergillus sp.; test: Antimicrobial activity against Aspergillus sp. at 100 ug/mL by disc-diffusion method; type: functional; details: read-out: IZ; how it was run: as §1
[4] = system: Aspergillus sp.; test: Antimicrobial activity against Aspergillus sp. at 200 ug/mL by disc-diffusion method; type: functional; details: read-out: IZ; how it was run: as §1
[5] = system: Staphylococcus aureus; test: Antimicrobial activity against Staphylococcus aureus ATCC 25923 at 200 ug/mL by disc-diffusion method; type: functional; details: read-out: IZ; how it was run: as §1
[6] = Antiproliferative activity against human RPMI cells assessed as cell viability at 100 uM by MTT assay; type: functional; details: read-out: Activity
How it was run: (§2)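 Log-phase cells, kept in supplemented RPMI 1640 (HSF in DMEM/10% FBS) at 37 °C, 5% CO2, were exposed 24 h to 1, 50 or 100 µM compound from DMSO. They were washed, given 0.5 mg/mL MTT in HEPES buffer pH 7.4 for 45 min at 37 °C, and formazan was dissolved in DMSO and read at 570 nm. Values are % viability versus control from three independent measurements.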

[7] = system: Proteus vulgaris; test: Antimicrobial activity against Proteus vulgaris at 200 ug/mL by disc-diffusion method; type: functional; details: read-out: IZ; how it was run: as §1
[8] = system: Candida albicans; test: Antimicrobial activity against Candida albicans ATCC 10231 at 100 ug/mL by disc-diffusion method; type: functional; details: read-out: IZ; how it was run: as §1
[9] = Lipophilicity, log kw in acetonitrile aqueous system at pH 3.5; type: physicochemical
How it was run: (§3)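 RP-HPLC on an octadecyl silica column (150 × 4.6 mm, 5 µm) at 22 ± 1 °C, flow 1.0 mL min⁻¹, UV detection at 254 nm. Mobile phase was methanol, acetonitrile or dioxane with water and 0.01 M phosphate buffer pH 3.5 containing 0.05 M DEA. log k_W was extrapolated to pure water by regression.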

[10] = system: Staphylococcus aureus; test: Antimicrobial activity against Staphylococcus aureus ATCC 25923 at 100 ug/mL by disc-diffusion method; type: functional; details: read-out: IZ; how it was run: as §1
[11] = system: Pseudomonas aeruginosa; test: Antimicrobial activity against Pseudomonas aeruginosa ATCC 27853 at 100 ug/mL by disc-diffusion method; type: functional; details: read-out: IZ; how it was run: as §1
[12] = system: Streptococcus agalactiae; test: Antimicrobial activity against Streptococcus agalactiae at 100 ug/mL by disc-diffusion method; type: functional; details: read-out: IZ; how it was run: as §1
[13] = system: Proteus vulgaris; test: Antimicrobial activity against Proteus vulgaris at 100 ug/mL by disc-diffusion method; type: functional; details: read-out: IZ; how it was run: as §1
[14] = Antiproliferative activity against human skin fibroblast assessed as cell viability at 1 uM by MTT assay; type: cell-based; details: human skin fibroblasts, read-out: Activity; how it was run: as §2
[15] = Antiproliferative activity against human skin fibroblast assessed as cell viability at 100 uM by MTT assay; type: cell-based; details: human skin fibroblasts, read-out: Activity
How it was run: (§4)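 MTT viability assay on primary human skin fibroblasts grown in DMEM with 10% FBS and penicillin/streptomycin. Compounds were dissolved in DMSO and given at 1, 50 or 100 µM for 24 h. Cells were washed in HEPES-buffered medium (pH 7.4) and then given MTT 0.5 mg mL⁻¹ for 45 min at 37 °C. Formazan was dissolved in DMSO and read at 570 nm. Viability is % of control; three independent measurements.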

[16] = system: Staphylococcus epidermidis; test: Antimicrobial activity against Staphylococcus epidermidis at 200 ug/mL by disc-diffusion method; type: functional; details: read-out: IZ; how it was run: as §1
[17] = system: Streptococcus pyogenes; test: Antimicrobial activity against Streptococcus pyogenes at 200 ug/mL by disc-diffusion method; type: functional; details: read-out: IZ; how it was run: as §1
[18] = Lipophilicity, log kw in methanol aqueous system at pH 3.5; type: physicochemical; how it was run: as §3
[19] = system: HeLa; test: Antiproliferative activity against human HeLa cells assessed as cell viability at 50 uM by MTT assay; type: functional; details: read-out: Activity; how it was run: as §2
[20] = system: HeLa; test: Antiproliferative activity against human HeLa cells assessed as cell viability at 100 uM by MTT assay; type: functional; details: read-out: Activity; how it was run: as §2
[21] = system: Klebsiella aerogenes; test: Antimicrobial activity against Enterobacter aerogenes at 100 ug/mL by disc-diffusion method; type: functional; details: read-out: IZ; how it was run: as §1
[22] = system: Escherichia coli; test: Antimicrobial activity against Escherichia coli ATCC 25922 at 100 ug/mL by disc-diffusion method; type: functional; details: read-out: IZ; how it was run: as §1
[23] = Antiproliferative activity against human RPMI cells assessed as cell viability at 50 uM by MTT assay; type: functional; details: read-out: Activity; how it was run: as §2
[24] = Antiproliferative activity against human RPMI cells assessed as cell viability at 1 uM by MTT assay; type: functional; details: read-out: Activity; how it was run: as §2
[25] = Antiproliferative activity against human skin fibroblast assessed as cell viability at 50 uM by MTT assay; type: cell-based; details: human skin fibroblasts, read-out: Activity; how it was run: as §4
[26] = system: Klebsiella pneumoniae; test: Antimicrobial activity against Klebsiella pneumoniae at 200 ug/mL by disc-diffusion method; type: functional; details: read-out: IZ; how it was run: as §1
[27] = system: Staphylococcus aureus; test: Antimicrobial activity against Staphylococcus aureus ATCC 25923 after 24 hrs by microdilution assay; type: functional; details: ATCC 25923, 24 h
[28] = system: HeLa; test: Antiproliferative activity against human HeLa cells assessed as cell viability at 1 uM by MTT assay; type: functional; details: read-out: Activity; how it was run: as §2
[29] = system: Pseudomonas aeruginosa; test: Antimicrobial activity against Pseudomonas aeruginosa ATCC 27853 at 200 ug/mL by disc-diffusion method; type: functional; details: read-out: IZ; how it was run: as §1
[30] = system: Escherichia coli; test: Antimicrobial activity against Escherichia coli ATCC 25922 at 200 ug/mL by disc-diffusion method; type: functional; details: read-out: IZ; how it was run: as §1
[31] = system: Staphylococcus epidermidis; test: Antimicrobial activity against Staphylococcus epidermidis at 100 ug/mL by disc-diffusion method; type: functional; details: read-out: IZ; how it was run: as §1
[32] = Lipophilicity, log kw in dioxane aqueous system at pH 3.5; type: physicochemical; details: buffer; how it was run: as §3
[33] = system: Streptococcus pyogenes; test: Antimicrobial activity against Streptococcus pyogenes at 100 ug/mL by disc-diffusion method; type: functional; details: read-out: IZ; how it was run: as §1
[34] = system: Candida albicans; test: Antimicrobial activity against Candida albicans ATCC 10231 at 200 ug/mL by disc-diffusion method; type: functional; details: read-out: IZ; how it was run: as §1
[35] = system: Klebsiella pneumoniae; test: Antimicrobial activity against Klebsiella pneumoniae at 100 ug/mL by disc-diffusion method; type: functional; details: read-out: IZ; how it was run: as §1
[36] = system: T47D; test: Growth inhibition of human T47D cells at 126.7 uM; type: functional; details: read-out: GI
How it was run: (§5)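 Vero, LS180, SiHa, T47D or primary HSF cells were seeded at 10^4 cells per mL and preincubated in microtiter plates. Compounds were added at 10 or 50 µg mL⁻¹ (printed µM equivalents depend on the compound) and incubated 72 h. End-point was BrdU labelling read spectrophotometrically on an ELISA reader. Growth inhibition is % versus untreated controls; triplicates.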

[37] = system: T47D; test: Growth inhibition of human T47D cells at 25.3 uM; type: functional; details: read-out: GI; how it was run: as §5
[38] = Growth inhibition of african green monkey Vero cells at 126.7 uM; type: cell-based; details: chlorocebus sabaeus, read-out: GI; how it was run: as §5
[39] = Growth inhibition of human skin fibroblast at 126.7 uM; type: cell-based; details: human skin fibroblasts, read-out: GI; how it was run: as §5
[40] = system: SiHa; test: Growth inhibition of human SiHa cells at 25.3 uM; type: functional; details: read-out: GI; how it was run: as §5
[41] = Growth inhibition of african green monkey Vero cells at 25.3 uM; type: cell-based; details: chlorocebus sabaeus, read-out: GI; how it was run: as §5
[42] = Growth inhibition of human LS180 cells at 126.7 uM; type: functional; details: read-out: GI; how it was run: as §5
[43] = Growth inhibition of human LS180 cells at 25.3 uM; type: functional; details: read-out: GI; how it was run: as §5
[44] = Growth inhibition of human skin fibroblast at 25.3 uM; type: cell-based; details: human skin fibroblasts, read-out: GI; how it was run: as §5
[45] = system: SiHa; test: Growth inhibition of human SiHa cells at 126.7 uM; type: functional; details: read-out: GI; how it was run: as §5
[46] = system: Pseudomonas aeruginosa; test: Antimicrobial activity against Pseudomonas aeruginosa ATCC 27853 after 24 hrs by microdilution assay; type: functional; details: ATCC 27853, 24 h

Row | logKw [9] | logKw [18] | logKw [32] | Compound | zone of inhibition at 200 µg/mL [1] [mm] | zone of inhibition at 200 µg/mL [2] [mm] | zone of inhibition at 100 µg/mL [3] [mm] | zone of inhibition at 200 µg/mL [4] [mm] | zone of inhibition at 200 µg/mL [5] [mm] | viability at 100 µM [6] [%] | zone of inhibition at 200 µg/mL [7] [mm] | zone of inhibition at 100 µg/mL [8] [mm] | zone of inhibition at 100 µg/mL [10] [mm] | zone of inhibition at 100 µg/mL [11] [mm] | zone of inhibition at 100 µg/mL [12] [mm] | zone of inhibition at 100 µg/mL [13] [mm] | viability at 1 µM [14] [%] | viability at 100 µM [15] [%] | zone of inhibition at 200 µg/mL [16] [mm] | zone of inhibition at 200 µg/mL [17] [mm] | viability at 50 µM [19] [%] | also measured
1 | 1 | 1.58 | 1.1 | Cc1ccc(N2CCn3c(COc4ccc(Cl)cc4C)nnc32)cc1 | 0 | 0 | 0 | 0 | 17 | 25.4 | 0 | 0 | 11 | 0 | 0 | 0 | 74.9 | 62.1 | 17 | 0 | 75.2 | viability at 100 µM [20]: 75.6%; zone of inhibition at 100 µg/mL [21]: 0 mm; zone of inhibition at 100 µg/mL [22]: 0 mm; viability at 50 µM [23]: 27.7%; viability at 1 µM [24]: 85.5%; viability at 50 µM [25]: 56.9%; zone of inhibition at 200 µg/mL [26]: 0 mm; MIC [27]: 44 µM (≈ 15.6 µg/mL); viability at 1 µM [28]: 95.1%; zone of inhibition at 200 µg/mL [29]: 0 mm; zone of inhibition at 200 µg/mL [30]: 0 mm; zone of inhibition at 100 µg/mL [31]: 11 mm; zone of inhibition at 100 µg/mL [33]: 0 mm; zone of inhibition at 200 µg/mL [34]: 0 mm; zone of inhibition at 100 µg/mL [35]: 0 mm
2 | 3.75 | 4.85 | 4.15 | Clc1ccc(N2CCn3c(COc4ccc(Cl)cc4Cl)nnc32)cc1 |  |  |  |  |  | 24.5 |  |  |  |  |  |  | 83 | 86.8 |  |  | 59.9 | inhibition of growth at 126.7 µM [36]: 48%; inhibition of growth at 25.3 µM [37]: 28%; inhibition at 126.7 µM [38]: 28%; inhibition at 126.7 µM [39]: 10%; inhibition of growth at 25.3 µM [40]: 35%; inhibition at 25.3 µM [41]: 20%; inhibition of growth at 126.7 µM [42]: 54%; viability at 100 µM [20]: 56.3%; viability at 50 µM [23]: 24.4%; inhibition of growth at 25.3 µM [43]: 48%; viability at 1 µM [24]: 98.4%; viability at 50 µM [25]: 83.9%; inhibition at 25.3 µM [44]: 7%; viability at 1 µM [28]: 68.4%; inhibition of growth at 126.7 µM [45]: 41%
3 | 3.32 | 6 | 4.61 | Clc1ccc(OCc2nnc3n2CCN3c2ccc(Cl)c(Cl)c2)c(Cl)c1 | 0 | 11 | 0 | 0 | 0 |  | 17 | 0 | 0 | 11 | 0 | 11 |  |  | 0 | 0 |  | zone of inhibition at 100 µg/mL [21]: 0 mm; zone of inhibition at 100 µg/mL [22]: 0 mm; zone of inhibition at 200 µg/mL [26]: 11 mm; MIC [46]: 36.3 µM (≈ 15.6 µg/mL); zone of inhibition at 200 µg/mL [29]: 17 mm; zone of inhibition at 200 µg/mL [30]: 0 mm; zone of inhibition at 100 µg/mL [31]: 0 mm; zone of inhibition at 100 µg/mL [33]: 0 mm; zone of inhibition at 200 µg/mL [34]: 0 mm; zone of inhibition at 100 µg/mL [35]: 0 mm
